Measured values from ChEMBL document CHEMBL1156002, “Synthesis, Raman, FT-IR, NMR spectroscopic characterization, antimicrobial activity, cytotoxicity and DNA binding of new mixed aza-oxo-thia macrocyclic compounds” (2009).
Converted amounts (≈) assume the structure as drawn.

Tests used:
Type in all cases: functional
[1] = test system: Micrococcus luteus; experiment: Antibacterial activity against Micrococcus luteus La 2971 after 24 hrs by broth micro dilution method; conditions: La 2971, 24 h
[2] = Cytotoxicity against human 23132/87 cells assessed as cell viability at 100 uM after 24 hrs by MTT assay; conditions: 23132-87, 24 h, read-out: Activity
Procedure, shortened: (§1)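 Cells were seeded at 3.10³–5.10³ per well in RPMI 1640 with 10% FBS, 4 mM L-glutamine and penicillin/streptomycin, then held 24 h at 37 °C under 5% CO₂. Ligands (DMSO, final 0.5% v/v) were added at 0.1–100 for 24 or 48 h. MTT was added for 4 h and dissolved in 50% DMF/5% SDS. A570 was read, and cytotoxicity was calculated as 100×(OD treated/OD untreated).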

[3] = test system: Listeria monocytogenes; experiment: Antibacterial activity against Listeria monocytogenes ATCC 15313 after 24 hrs by agar disk diffusion assay
Procedure, shortened: (§2)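 Disk diffusion with sterile 6 mm discs loaded with DMSO solutions of the test agents and placed on inoculated agar. Bacteria were pre-grown in Nutrient Broth at 30 °C for 24 h, and plates were incubated at 35 °C for 24 h. Each plate carried a reference antibiotic disc matched to the organism, and a DMSO-only solvent control was run.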

[4] = test system: Debaryomyces hansenii; experiment: Antifungal activity against Debaryomyces hansenii DSM 70238 after 24 hrs by broth micro dilution method; conditions: DSM 70238, 24 h
Procedure, shortened: (§3)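 Broth microdilution was run in cation-adjusted Mueller Hinton Broth. Compounds were dissolved in DMSO at 2 mg mL^-1 and serially diluted two-fold. Yeast precultures were grown in Malt Extract Broth for 48 h. The final inoculum was about 10⁶ cfu mL^-1, and plates were incubated at 37 °C for 24 h. The MIC was read from this series.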

[5] = test system: A549; experiment: Cytotoxicity against human A549 cells assessed as cell viability at 1 uM after 24 hrs by MTT assay; conditions: A549, 24 h, read-out: Activity; procedure, shortened: as §1
[6] = test system: A549; experiment: Cytotoxicity against human A549 cells assessed as cell viability at 10 uM after 48 hrs by MTT assay; conditions: A549, 48 h, read-out: Activity; procedure, shortened: as §1
[7] = test system: A549; experiment: Cytotoxicity against human A549 cells assessed as cell viability at 0.1 uM after 24 hrs by MTT assay; conditions: A549, 24 h, read-out: Activity; procedure, shortened: as §1
[8] = test system: Candida albicans; experiment: Antifungal activity against Candida albicans ATCC 10231 after 24 hrs by broth micro dilution method; conditions: ATCC 10231, 24 h; procedure, shortened: as §3
[9] = test system: Hanseniaspora guilliermondii; experiment: Antifungal activity against Hanseniaspora guilliermondii DSM 3432 after 72 hrs by agar disk diffusion assay
Procedure, shortened: (§4)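 Sterile 6 mm paper discs were loaded with ligand solution freshly prepared in DMSO and placed on inoculated agar. The inoculum came from broth cultures: bacteria in Nutrient Broth at 30 °C for 24 h, yeasts in Malt Extract Broth for 48 h. Plates were incubated at 35 °C for 24 h (bacteria) or 25 °C for 72 h (yeasts). A DMSO solvent control and a reference antibiotic disc were included on each plate.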

[10] = test system: Rhodotorula mucilaginosa; experiment: Antifungal activity against Rhodotorula rubra DSM 70403 after 72 hrs by agar disk diffusion assay; procedure, shortened: as §4
[11] = test system: Rhodotorula mucilaginosa; experiment: Antifungal activity against Rhodotorula rubra DSM 70403 after 24 hrs by broth micro dilution method; conditions: DSM 70403, 24 h; procedure, shortened: as §3
[12] = Cytotoxicity against human 23132/87 cells assessed as cell viability at 1 uM after 24 hrs by MTT assay; conditions: 23132-87, 24 h, read-out: Activity; procedure, shortened: as §1
[13] = Cytotoxicity against human 23132/87 cells assessed as cell viability at 10 uM after 48 hrs by MTT assay; conditions: 23132-87, 48 h, read-out: Activity; procedure, shortened: as §1
[14] = test system: Listeria monocytogenes; experiment: Antibacterial activity against Listeria monocytogenes ATCC 15313 after 24 hrs by broth micro dilution method; conditions: ATCC 15313, 24 h
[15] = test system: Proteus vulgaris; experiment: Antibacterial activity against Proteus vulgaris ATCC 8427 after 24 hrs by broth micro dilution method; conditions: ATCC 8427, 24 h
[16] = test system: Klebsiella pneumoniae; experiment: Antibacterial activity against Klebsiella pneumoniae UC57 after 24 hrs by agar disk diffusion assay; procedure, shortened: as §2

Compound: O=C1CCSCCC(=O)Nc2nc(nc(-c3ccccc3)n2)NC(=O)CCSCCC(=O)Nc2nc(nc(-c3ccccc3)n2)N1
- MIC [1]: 12.5 µg/mL (≈ 19 µM)
- viability at 100 µM [2]: > 86%
- inhibition zone (IZ) [3]: 10 mm
- MIC [4]: 3.12 µg/mL (≈ 4.74 µM)
- viability at 1 µM [5]: > 86%
- viability at 10 µM [6]: > 86%
- viability at 0.1 µM [7]: > 86%
- MIC [8]: 3.12 µg/mL (≈ 4.74 µM)
- inhibition zone (IZ) [9]: 19 mm
- inhibition zone (IZ) [10]: 16 mm
- MIC [11]: 6.25 µg/mL (≈ 9.49 µM)
- viability at 1 µM [12]: > 86%
- viability at 10 µM [13]: > 86%
- MIC [14]: 25 µg/mL (≈ 37.9 µM)
- MIC [15]: 25 µg/mL (≈ 37.9 µM)
- inhibition zone (IZ) [16]: 13 mm

Compound: O=C1CSSCC(=O)Nc2nc(nc(-c3ccccc3)n2)NC(=O)CSSCC(=O)Nc2nc(nc(-c3ccccc3)n2)N1
- MIC [1]: 3.12 µg/mL (≈ 4.69 µM)
- viability at 100 µM [2]: > 86%
- inhibition zone (IZ) [3]: 10 mm
- MIC [4]: 1.56 µg/mL (≈ 2.34 µM)
- viability at 1 µM [5]: > 86%
- viability at 10 µM [6]: > 86%
- viability at 0.1 µM [7]: > 86%
- MIC [8]: 3.12 µg/mL (≈ 4.69 µM)
- inhibition zone (IZ) [9]: 20 mm
- inhibition zone (IZ) [10]: 18 mm
- MIC [11]: 3.12 µg/mL (≈ 4.69 µM)
- viability at 1 µM [12]: > 86%
- viability at 10 µM [13]: > 86%
- MIC [14]: 25 µg/mL (≈ 37.5 µM)
- MIC [15]: 25 µg/mL (≈ 37.5 µM)
- inhibition zone (IZ) [16]: 15 mm

Compound: O=C1CCSSCCC(=O)Nc2nc(nc(-c3ccccc3)n2)NC(=O)CCSSCCC(=O)Nc2nc(nc(-c3ccccc3)n2)N1
- MIC [1]: 6.25 µg/mL (≈ 8.65 µM)
- viability at 100 µM [2]: > 86%
- inhibition zone (IZ) [3]: 10 mm
- MIC [4]: 1.56 µg/mL (≈ 2.16 µM)
- viability at 1 µM [5]: > 86%
- viability at 10 µM [6]: > 86%
- viability at 0.1 µM [7]: > 86%
- MIC [8]: 3.12 µg/mL (≈ 4.32 µM)
- inhibition zone (IZ) [9]: 22 mm
- inhibition zone (IZ) [10]: 21 mm
- MIC [11]: 3.12 µg/mL (≈ 4.32 µM)
- viability at 1 µM [12]: > 86%
- viability at 10 µM [13]: > 86%
- MIC [14]: 25 µg/mL (≈ 34.6 µM)
- MIC [15]: 12.5 µg/mL (≈ 17.3 µM)
- inhibition zone (IZ) [16]: 16 mm

Compound: O=C1CSCC(=O)Nc2nc(nc(-c3ccccc3)n2)NC(=O)CSCC(=O)Nc2nc(nc(-c3ccccc3)n2)N1
- MIC [1]: 12.5 µg/mL (≈ 20.7 µM)
- viability at 100 µM [2]: > 86%
- inhibition zone (IZ) [3]: 10 mm
- MIC [4]: 3.12 µg/mL (≈ 5.19 µM)
- viability at 1 µM [5]: > 86%
- viability at 10 µM [6]: > 86%
- viability at 0.1 µM [7]: > 86%
- MIC [8]: 6.25 µg/mL (≈ 10.4 µM)
- inhibition zone (IZ) [9]: 20 mm
- inhibition zone (IZ) [10]: 17 mm
- MIC [11]: 6.25 µg/mL (≈ 10.4 µM)
- viability at 1 µM [12]: > 86%
- viability at 10 µM [13]: > 86%
- MIC [14]: 25 µg/mL (≈ 41.5 µM)
- MIC [15]: 12.5 µg/mL (≈ 20.7 µM)
- inhibition zone (IZ) [16]: 13 mm
